Source: PubChem (several laboratories)
PMI act = increases human mannose-6-phosphate isomerase activity; P34949; purified human PMI, coupled resazurin fluorescence, 20 min; hits give high values; 1 = vehicle control, 0 substrate-free wells; activation factor at 20 µM; 0.005% of 190,000 active; AID 1214;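 active = activation factor of 2 or more at 20 µM, relative to plate controls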
Target sequence (P34949 whole entry, looked up): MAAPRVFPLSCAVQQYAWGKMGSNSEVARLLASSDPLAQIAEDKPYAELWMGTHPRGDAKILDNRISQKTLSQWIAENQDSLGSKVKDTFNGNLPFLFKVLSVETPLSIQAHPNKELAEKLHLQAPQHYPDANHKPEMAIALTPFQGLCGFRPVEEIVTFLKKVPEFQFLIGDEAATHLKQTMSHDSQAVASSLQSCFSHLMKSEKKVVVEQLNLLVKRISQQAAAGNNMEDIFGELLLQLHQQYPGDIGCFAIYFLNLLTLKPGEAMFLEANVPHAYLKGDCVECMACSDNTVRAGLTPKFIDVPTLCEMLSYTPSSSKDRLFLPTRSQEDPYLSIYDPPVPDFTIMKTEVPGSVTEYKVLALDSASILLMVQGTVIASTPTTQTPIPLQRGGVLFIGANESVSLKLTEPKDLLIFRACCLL
Lmaj promast = inhibitors of Leishmania major promastigote growth; Leishmania major promastigotes, resazurin fluorescence viability; inhibition, % at 10 µM; 9% of 200,000 active; in the data active = inhibition above about 50%;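 also: promastigotes grown with compound for 44 hours at 28 °C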
WT yeast gro inh = growth inhibition of WT yeast, mitochondrial fusion screen; mitochondrial fusion phenotypic screen, WT strain; inhibition, % at 10 µM; 2.1% of 190,000 active; AID 1362; in the data active = inhibition above about 58%; tested in S. cerevisiae
Diaph act CS = diaphorase activation or chemical reduction counter-screen; activation factor at 20 µM; 0.005% of 190,000 active; Diaphorase/resazurin coupled assay, resorufin fluorescence, 16 min; hits give high values; 1 = vehicle wells, 0 = NADH-free wells;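 active = diaphorase activity raised at least twofold by the compound at 20 µM; inactive = activation factor below 2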
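Material: Clostridium kluyveri diaphorase, purified enzyme; Quantity: enzyme 0.07 U/mL final; Medium: HEPES pH 7.4 buffer with MgCl2 and Tween 20; Dosing: single compound dose of 20 µM, 1% DMSO final; Schedule: 16 min reaction at room temperature; Measured by: red resorufin fluorescence at 544/590 nm excitation/emission.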
PMI act satM6P = PMI (human) activation, high substrate; P34949; coupled PMI enzyme assay, resazurin fluorescence, 20 min; hits give high values; 1 = untreated enzyme, 0 = substrate-free blank; activation factor at 20 µM; 0.34% of 190,000 active; AID 1216;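 active = activation factor of 2 or more at 20 µM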
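test system = human PMI in coupled enzyme assay | medium = HEPES-buffered pH 7.4 with magnesium and detergent | also added = 1.0 mM mannose-6-phosphate substrate with 0.22 mM NADP+ | compound = 20 µM single dose | times = 20 min incubation at room temperature | measured by = resorufin fluorescence (Ex 544/Em 590 nm) from resazurin via diaphorase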
The depositor's hits bear a star. This is a sample that favours compounds with a hit; in the whole collection about 10% have one here.

SMILES | PMI act | Lmaj promast | WT yeast gro inh | Diaph act CS | PMI act satM6P
CCN(CC)CCCNC(=O)c1cc(-c2ccc(Cl)c(Cl)c2)on1 | 1 | 99.3* | 5.8 | 1 | 1
COc1cc(C(=O)NNC(=O)Nc2ccc([N+](=O)[O-])cc2)cc(OC)c1OC | 1 | -5.3 | 2.5 | 0.9 | 1
O=C(/C=C/c1ccc(Cl)cc1)NCc1cccs1 | 1 | 53.2* | 9.0 | 0.9 | 1
CC(C1CC1)N(Cc1ccccc1)C(=S)Nc1cccc(C(F)(F)F)c1 (stereo not drawn) | 0.9 | 87.5* | 76.0* | 0.9 | 0.9
CCCN1C(=O)c2ccccc2NC1c1ccc(OC)c(CSc2ccccn2)c1 (stereo not drawn) | 0.7 | 16.4 | 63.6* | 0.8 | 0.9
COC(=O)c1cc(NC2c3ncccc3C(=O)N2Cc2ccccc2)cc(C(=O)OC)c1 (stereo not drawn) | 0.9 | 52.9* | 19.2 | 0.9 | 0.9
COc1ccc(C(=O)NNC2=CC(=O)CC(C)(C)C2)cc1OC | 1 | -3.6 | -16.3 | 1 | 1
CCOc1cc(/C=N/NC(=O)c2cccnc2)cc(Br)c1OCC(N)=O | 1 | -3.3 | -5.5 | 1 | 0.9
CC(C)NC(=O)Cn1c(SCC(=O)N2c3ccccc3CC2C)nc2ccccc21 (stereo not drawn) | 1 | 13.0 | -5.4 | 0.9 | 1.1
Cc1cc(N2CCN(C3CCCCC3)CC2)nc2cccc(O)c12 | 0.8 | 85.0* | 12.7 | 0.8 | 0.5
Cc1ccc(-c2nc(CN3CCCCC3)cc(CN3CCCCC3)c2O)cc1 | 1.1 | 10.7 | -6.6 | 1.3 | 1.1
COc1cccc(CC(=O)Nc2ccc3nc(C)sc3c2)c1 | 0.9 | 44.5 | 63.8* | 0.9 | 1.1
CC(C)=C1C2CCC1C1C(=O)N(NC(=O)COc3ccc(C(C)(C)C)cc3)C(=O)C21 (stereo not drawn) | 0.9 | 5.9 | 56.9 | 0.8 | 0.9
COCCNC(=O)/C(C#N)=C\c1ccc(CNS(=O)(=O)c2ccc(C)cc2)o1 | 0.9 | -4.2 | 4.0 | 1 | 1
CCS(=O)(=O)CCSc1nc2ccccc2s1 | 1 | -3.3 | -28.0 | 0.9 | 1
CCN(C(=O)Cc1ccc(Br)cc1)C1CCCCC1 | 0.9 | 4.0 | 16.2 | 0.8 | 1
COc1cccc(C(=O)Nc2cc3c(cc2C(C)=O)OCCO3)c1 | 1 | 22.0 | 8.7 | 0.8 | 0.9
CCCn1c(NC(=O)c2cccc(C)c2C)nc2ccccc21 | 1.1 | 98.2* | 42.0 | 0.8 | 1.1
CCOCC(O)CSCc1ccc(Cl)cc1 (stereo not drawn) | 0.9 | -5.8 | 0.1 | 0.9 | 0.9
COc1ccccc1C(=O)NNC(=O)c1cccc(F)c1 | 0.9 | -1.4 | 10.7 | 1 | 1
Cn1c(C(=O)OC(C(=O)NCc2ccco2)c2ccncc2)cc2sccc21 (stereo not drawn) | 0.9 | 34.0 | 13.1 | 0.8 | 0.9
CCC(C)(C)NC(=O)C(c1ccc(C)o1)N(Cc1cccs1)C(=O)Cn1nnc2ccccc21 (stereo not drawn) | 1 | 36.2 | 47.8 | 1 | 1
O=C(COC(=O)C1Cc2ccccc2CN1C(=O)c1ccccc1Cl)Nc1ccc(N2CCOCC2)cc1 (stereo not drawn) | 1.1 | 77.2* | -0.6 | 0.9 | 1
CCOC(=O)C1=C(C)NC(SC)=NC1c1ccc(OC)cc1 (stereo not drawn) | 1.5 | 12.2 | 1.4 | 0.9 | 2.3*
O=C(Nc1ccon1)c1cccc(S(=O)(=O)N2CCCCC2)c1 | 0.9 | -4.2 | -2.0 | 0.8 | 0.9
SMILES | PMI act | Lmaj promast | WT yeast gro inh | Diaph act CS | PMI act satM6P
Cc1ccc(C(=O)Nc2ncnc3sc4c(c23)CCCCC4)cc1 | 0.9 | 7.1 | 14.1 | 1 | 1
CC(=O)Nc1ccc(CN2CCCC(C(=O)c3ccc(C(F)(F)F)cc3)C2)cc1 (stereo not drawn) | 0.9 | 82.2* | 12.3 | 0.8 | 0.9
CCN(CC)C(=O)CN(c1cc2c(cc1OC)oc1ccccc12)S(=O)(=O)c1ccc(C)cc1 | 0.8 | 68.7* | -8.1 | 0.8 | 0.8
CCOC(=O)c1ccc(NC(=S)NCc2cccnc2)cc1 | 0.9 | 5.3 | -5.8 | 0.9 | 0.9
COc1ccc(CCN2CN(S(=O)(=O)c3ccc(C)cc3)c3nc4ccccc4nc32)cc1OC | 0.9 | 14.5 | -2.9 | 0.7 | 0.9
CCn1cc(C(=O)O)c(=O)c2cc(F)c(N3CCN(S(=O)(=O)c4ccc(NC(=O)OC)cc4)CC3)cc21 | 0.9 | -5.8 | -1.8 | 1 | 0.9
